# Experimental data reported in PubChem BioAssay AID504412 (Broad Institute, 2011).
# Active and inactive are the calls of the source.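 How the source made its calls: active means activation of at least 10% at the 50 µM dose, scaled between neutral and positive controls; inactive means the rest.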
# Test: cytochrome c release from CHL-1 A1-2A-BIM mitochondria, confirmation, orthogonal assay for A1 inhibitor project, biochemical, isolated mitochondria, cytochrome c ELISA, dry powder (AID 504412)
# Conditions: stronger effect = higher value
# Method in brief: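 measured by = human cytochrome c ELISA on supernatant, absorbance 450 nm, 540 nm correction | material = mitochondria isolated from A1-2A-BIM construct-expressing CHL-1 cells | read-out = supernatant cytochrome c level | timing = compound exposure of mitochondria 30 min at 30 °C | medium = trehalose AT buffer, pH 7.7, 80 mM KCl | control set = DMSO low, DMSO with tBid high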
smiles,measurement,setting,value
Cn1c(=O)c([N+](=O)[O-])c(Cl)c2ccccc21,activation,at 50 µM,25.6% (active)
same,activation,"cytochrome c release, at 10 µM",10.1%
